Experimental data from ChEMBL document CHEMBL1143576, “Discovery of 2-arylthiazolidine-4-carboxylic acid amides as a new class of cytotoxic agents for prostate cancer” (J Med Chem, 2005).

Key:
PC-3 [1] = test: Antiproliferative activity against prostate cancer PC-3 cell line using sulforhodamine B(SRB) assay; assay type: functional, cell-based, Homo sapiens
In short: (§1)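 Cells seeded at 1000 to 5000 per well, depending on growth rate, and exposed to a range of concentrations for 96 h, in three to five replicates. Stocks were 5 to 20 mM in DMSO, diluted into complete medium. Endpoint cell number was measured by SRB: 10% trichloroacetic acid fixation, 0.4% SRB stain, absorbance at 540 nm.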

RH7777 [2] = test: Antiproliferative effect against RH7777 cell line using sulforhodamine B(SRB) assay; assay type: functional, cell-based; conditions: Rattus norvegicus; in short: as §1
DU-145 = test: Antiproliferative activity against prostate cancer DU-145 cell line using sulforhodamine B(SRB) assay; assay type: functional, cell-based; conditions: Homo sapiens; in short: as §1
TSU = test: Antiproliferative activity against prostate cancer TSU-Pr1 cell line using sulforhodamine B(SRB) assay; assay type: functional, cell-based; conditions: Homo sapiens; in short: as §1
LNCaP [3] = test: Antiproliferative activity against prostate cancer LNCaP Cell line using sulforhodamine B(SRB) assay; assay type: functional, cell-based; conditions: Homo sapiens, Prostate gland; in short: as §1
PPC-1 = test: Antiproliferative activity against prostate cancer PPC-1 cell line using sulforhodamine B(SRB) assay; assay type: functional, cell-based; conditions: Homo sapiens; in short: as §1
LNCaP [4] = test: Induction of apoptosis in human LNCaP Cell line at 2 uM concentration after 72 hr; assay type: functional
In short: (§2)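 Cells were exposed to compound for 72 h. Cytoplasmic DNA-histone complexes (mono- and oligonucleosomes) were quantified by sandwich ELISA using monoclonal antibodies against DNA and histones. The enrichment factor is the OD405 ratio of treated to untreated cells.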

LNCaP [5] = test: Induction of apoptosis in human LNCaP Cell line 20 at uM concentration after 72 hr; assay type: functional; in short: as §2
PC-3 [6] = test: Induction of apoptosis in human PC-3 cell line at 10 uM concentration after 72 hr; assay type: functional; in short: as §2
PC-3 [7] = test: Induction of apoptosis in human PC-3 cell line at 20 uM concentration after 72 hr; assay type: functional; in short: as §2
PC-3 [8] = test: Induction of apoptosis in human PC-3 cell line at 2 uM concentration after 72 hr; assay type: functional; in short: as §2
LNCaP [9] = test: Induction of apoptosis in human LNCaP Cell line at 5 uM concentration after 72 hr; assay type: functional; in short: as §2
PC-3 [10] = test: Induction of apoptosis in human PC-3 cell line at 5 uM concentration after 72 hr; assay type: functional; in short: as §2
LNCaP [11] = test: Induction of apoptosis in human LNCaP Cell line 10at uM concentration after 72 hr; assay type: functional; in short: as §2
[12] = system: RH7777 (Rattus norvegicus); test: Antiproliferative effect against RH7777 cell line using sulforhodamine B(SRB) assay; No activity
LNCaP [13] = test: Induction of apoptosis in human LNCaP Cell line at 10 uM concentration after 72 hr; assay type: functional; in short: as §2
RH7777 [14] = test: Induction of apoptosis in rat RH7777 cell line at 10 uM concentration after 72 hr
[15] = system: RH7777 (Rattus norvegicus); test: Induction of apoptosis in rat RH7777 cell line at 2 uM concentration after 72 hr
RH7777 [16] = test: Induction of apoptosis in rat RH7777 cell line at 5 uM concentration after 72 hr
[17] = Homo sapiens, PC-3, read-out: IC50

SMILES | IC50 (PC-3 [1]; [17]) | IC50 (DU-145) | IC50 (LNCaP [3]) | IC50 (RH7777 [2]) | IC50 (TSU) | IC50 (PPC-1) | also measured
CCCCCCCCCCCCCCCCCCNC(=O)c1csc(-c2ccccc2)n1 | > 20 µM | > 20 µM | > 20 µM | > 20 µM | > 20 µM | > 20 µM | 
CCCCCCCCCCCCCCCCCCNC(=O)[C@H]1CSC(c2ccc([N+](=O)[O-])cc2)N1 (some centres undefined) | ~20 µM | 15.3 µM | 8.4 µM | ~20 µM | 15.9 µM | 15.3 µM | 
CCCCCCCCCCCCCCCCCCNC(=O)[C@H]1CSC(c2ccccc2)N1S(C)(=O)=O (some centres undefined) | > 20 µM | > 20 µM | > 20 µM | > 20 µM | > 20 µM | > 20 µM | 
CCCCCCCCCCCCCCCCCCNC(=O)[C@H]1CSC(c2cc(F)cc(F)c2)N1 (some centres undefined) | > 20 µM | > 20 µM | 11.2 µM | > 20 µM | > 20 µM | 10.6 µM | 
CCCCCCCCCCCCCCCCCCNC(=O)[C@H]1CSC(c2ccc(N(C)C)cc2)N1 (some centres undefined) | 6 µM | 5.3 µM | 1.6 µM | > 20 µM | 3 µM | 1.1 µM | 
CCCCCCCCCCCCCCCCCCNC(=O)[C@H]1CSC(c2c(Cl)cccc2Cl)N1 (some centres undefined) | > 20 µM | > 20 µM | 13.1 µM | > 20 µM | 20 µM | 17.1 µM | 
CCCCCCCCCCCCCCCCCCNC(=O)[C@H]1CSC(c2ccccc2)N1C(C)=O (some centres undefined) | ~20 µM | ~20 µM | 16.1 µM | > 20 µM | > 20 µM | 12.6 µM | 
CCCCCCCCCCCCCCCCCCNC(=O)[C@H]1CSC(c2ccc(F)c(Br)c2)N1 (some centres undefined) | 13.5 µM | 11.3 µM | 3 µM | 20 µM | 14 µM | 4.7 µM | 
CCCCCCCCCCCCCCCCCCNC(=O)[C@H]1CSC(c2ccc(C#N)cc2)N1 (some centres undefined) | > 20 µM | > 20 µM | 5.9 µM | > 20 µM | > 20 µM | 5 µM | 
CCCCCCCCCCCCCCCCCCNC(=O)[C@H]1CSC(c2c[nH]c3ccccc23)N1 (some centres undefined) | 11.5 µM | 8.9 µM | 2.1 µM | > 20 µM | 4.4 µM | 1.3 µM | 
CCCCCCCNC(=O)[C@H]1CSC(c2ccccc2)N1 (some centres undefined) | 38.5 µM | 44.9 µM | 12.4 µM | 52.2 µM | 28 µM | 34.7 µM | 
CCCCCCCCCCCCCCCCCCNC(=O)[C@H]1CSC(c2ccc(-c3ccccc3)cc2)N1 (some centres undefined) | > 20 µM | > 20 µM | > 20 µM | > 20 µM | > 20 µM | > 20 µM | 
CCCCCCCCCCCCCCCCCCNC(=O)[C@H]1CSC(c2ccc(OC)cc2)N1 (some centres undefined) | ~20 µM | 8.7 µM | 2.1 µM | > 20 µM |  | 1.5 µM | 
CCCCCCCCCCCCCCCCCCNC(=O)[C@H]1CSC(c2ccc(OC)c(OC)c2)N1 (some centres undefined) | 5.2 µM | 4.5 µM | 0.85 µM | 10.3 µM | 2.4 µM | 0.58 µM | 
CCCCCCCCCCCCCCCCCCNC(=O)[C@H]1CSC(c2cc(OC)c(OC)c(OC)c2)N1 (some centres undefined) | 4 µM | 3.9 µM | 0.82 µM | 11.4 µM | 2.4 µM | 0.48 µM | 
CCCCCCCCCCCCCCCCCCNC(=O)[C@H]1CSC(c2ccc(NC(C)=O)cc2)N1 (some centres undefined) | 5.6 µM | 3.1 µM | 1.3 µM | 21.1 µM | 0.94 µM | 0.55 µM | 
CCCCCCCCCCCCCCNC(=O)[C@H]1CSC(c2ccccc2)N1.Cl (some centres undefined) | 3 µM | 2.4 µM | 1.4 µM | 3.4 µM | 2 µM | 1.3 µM | Apoptosis (LNCaP [13]): 80.7; Apoptosis (LNCaP [4]): 14.1; Apoptosis (PC-3 [6]): 54; Apoptosis (RH7777 [14]): 2.5; Apoptosis (PC-3 [8]): 1.8; Apoptosis [15]: 2.6; Apoptosis (RH7777 [16]): 3.2; Apoptosis (LNCaP [9]): 75.4; Apoptosis (PC-3 [10]): 18.7
CC(=O)O[C@H]1C(=O)[C@@]2(C)[C@H]([C@H](OC(=O)c3ccccc3)[C@]3(O)C[C@H](OC(=O)[C@H](O)[C@@H](NC(=O)c4ccccc4)c4ccccc4)C(C)=C1C3(C)C)[C@]1(OC(C)=O)CO[C@@H]1C[C@@H]2O [PACLITAXEL] | 0.0034 µM | 0.0027 µM | 0.002 µM |  | 0.0021 µM | 0.0034 µM | 

Continued, in another order:

IC50 (PC-3 [1]; [17]) | IC50 (DU-145) | IC50 (LNCaP [3]) | SMILES | IC50 (RH7777 [2]) | IC50 (TSU) | IC50 (PPC-1) | also measured
6.8 µM | 5.7 µM | 1.9 µM | CCCCCCCCCCCCCCCCCCNC(=O)[C@H]1CSC(c2ccc(F)cc2)N1 (some centres undefined) | 17.4 µM | 5.4 µM | 2.1 µM | 
17.3 µM | 13.8 µM | 5.1 µM | CCCCCCCCCCCCCCCCCCNC(=O)[C@H]1CSC(c2ccc(Br)cc2)N1 (some centres undefined) | > 20 µM | 18.3 µM | 3.7 µM | 
15 µM | 8.9 µM | 11.9 µM | CCCCCCCCCCCCCCCCCCNC(=O)[C@H]1CSC(CCCCCCCCCCCC)N1 (some centres undefined) | ~20 µM | 10.7 µM | 13 µM | 
12.8 µM | 10.5 µM | 1.9 µM | CCCCCCCCCCCCCCCCCCNC(=O)[C@H]1CSC(c2ccc(C)cc2)N1 (some centres undefined) | > 20 µM | 8 µM | 1.9 µM | 
16.4 µM | 15.3 µM | 4.4 µM | CCCCCCCCCCCCCCCCCCNC(=O)[C@H]1CSC(Cc2ccccc2)N1 (some centres undefined) | > 20 µM | 11.2 µM | 4 µM | 
9.2 µM | 7.5 µM | 3.6 µM | CCCCCCCCCCCCCCCCCCNC(=O)[C@H]1CSC(c2cccnc2)N1 (some centres undefined) | 10.5 µM | 7.8 µM | 2.9 µM | 
6.7 µM | 5.7 µM | 1.7 µM | CCCCCCCCCCCCCCCCCCNC(=O)[C@H]1CSC(c2cccc(O)c2)N1 (some centres undefined) | 31 µM | 4 µM | 1.2 µM | 
> 20 µM | > 20 µM | 12.8 µM | CCCCCCCCCCCCCCCCCCNC(=O)[C@H]1CSC(C2CCCCC2)N1 (some centres undefined) | > 20 µM | > 20 µM | 9.3 µM | 
7.8 µM | 5.4 µM | 2.1 µM | CCCCCCCCCCCCCCCCCCNC(=O)[C@H]1CSC(c2ccccc2)N1.Cl (some centres undefined) | 25.6 µM | 5 µM | 2 µM | Apoptosis (LNCaP [4]): 4.5; Apoptosis (LNCaP [5]): 26.1; Apoptosis (PC-3 [6]): 3.4; Apoptosis (PC-3 [7]): 12.7; Apoptosis (PC-3 [8]): 1.4; Apoptosis (LNCaP [9]): 45.2; Apoptosis (PC-3 [10]): 2.3; Apoptosis (LNCaP [11]): 37.1
8.1 µM | 6.6 µM | 1.7 µM | CCCCCCCCCCCCCCCCCCNC(=O)[C@H]1CSC(c2ccoc2)N1 (some centres undefined) | 10.4 µM | 4.2 µM | 1.1 µM | 
 | > 20 µM | 13.6 µM | CCCCCCCCCCCCCCCCCCCNC(=O)[C@H]1CSC(c2ccccc2)N1.Cl (some centres undefined) |  | > 20 µM | 16.8 µM | IC50 (PC-3 [1]; pc-3): No activity; IC50 [12]: No activity
